From ChEMBL document CHEMBL1140728, “Synthesis and biological activity of human neuropeptide S analogues modified in position 2” (J Med Chem, 2008)
pEC50: −log10 of the molar value. Non-standard residues stand in square brackets, D forms with d. Residues, ends and D or L forms follow the SMILES beside them. Phe(4-CF3) = N[C@@H](Cc1ccc(C(F)(F)F)cc1)C(=O)O; Bip = N[C@@H](Cc1ccc(-c2ccccc2)cc1)C(=O)O; Phe(4-Br) = N[C@@H](Cc1ccc(Br)cc1)C(=O)O; Phe(4-CN) = N#Cc1ccc(C[C@H](N)C(=O)O)cc1; Phe(4-Cl) = N[C@@H](Cc1ccc(Cl)cc1)C(=O)O; Phe(4-F) = N[C@@H](Cc1ccc(F)cc1)C(=O)O; Phe(4-I) = N[C@@H](Cc1ccc(I)cc1)C(=O)O; Phe(4-Me) = Cc1ccc(C[C@H](N)C(=O)O)cc1; 1Nal = N[C@@H](Cc1cccc2ccccc12)C(=O)O; Atc(2S) = N[C@@]1(C(=O)O)CCc2ccccc2C1; Phe(2-Me) = Cc1ccccc1C[C@H](N)C(=O)O; Cha = N[C@@H](CC1CCCCC1)C(=O)O; Aic = NC1(C(=O)O)Cc2ccccc2C1; Nphe = O=C(O)CNCc1ccccc1

What was measured:
[1] = biological target: T1, Neuropeptide S receptor (Mus musculus) (UniProt Q8BZP8); experiment: Agonist activity at mouse recombinant NPS receptor expressed in HEK293 cells assessed as intracellular calcium mobilization relative to baseline; assay type: functional, cell-based
T1 sequence (whole entry): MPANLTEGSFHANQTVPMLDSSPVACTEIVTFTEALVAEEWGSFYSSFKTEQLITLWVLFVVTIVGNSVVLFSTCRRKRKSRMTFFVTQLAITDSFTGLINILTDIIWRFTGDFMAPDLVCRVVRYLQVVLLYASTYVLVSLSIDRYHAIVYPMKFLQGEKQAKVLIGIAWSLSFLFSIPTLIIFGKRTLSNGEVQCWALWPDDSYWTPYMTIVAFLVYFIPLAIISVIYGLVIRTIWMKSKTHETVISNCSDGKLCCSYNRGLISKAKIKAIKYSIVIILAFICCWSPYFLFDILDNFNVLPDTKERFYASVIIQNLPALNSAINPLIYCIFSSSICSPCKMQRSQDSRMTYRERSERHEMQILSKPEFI
Method in brief: (§1)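 HEK293 cells stably expressing mouse NPSR, kept in DMEM with 10% FBS, 2 mM L-glutamine and hygromycin (100 mg/L), were seeded at 50 000 cells/well. Next day they were loaded with Fluo-4 AM (3 µmol), probenecid (2.5 mmol) and 0.01% pluronic acid for 30 min at 37 °C. Agonist dilutions in HBSS/HEPES with 0.02% BSA were added, and FlexStation II fluorescence was read at 22 °C.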

Neuropeptide S receptor = biological target: T2, Neuropeptide S receptor (Mus musculus, UniProt Q8BZP8); experiment: Agonist activity at mouse recombinant NPS receptor expressed in HEK293 cells assessed as intracellular calcium mobilization; assay type: functional, cell-based; method in brief: as §1
T2 sequence (Q8BZP8 whole entry): T1 sequence (whole entry)

Compound	Emax [1]	pEC50 (Neuropeptide S receptor)
CSCC[C@H](NC(=O)CNC(=O)[C@@H](NC(=O)CNC(=O)[C@@H](NC(=O)CNC(=O)[C@H](CC(N)=O)NC(=O)[C@H](CCCNC(=N)N)NC(=O)[C@H](Cc1cccc2ccccc12)NC(=O)[C@@H](N)CO)C(C)C)[C@@H](C)O)C(=O)N[C@@H](CCCCN)C(=O)N[C@@H](CCCCN)C(=O)N[C@H](C(=O)N[C@@H](CO)C(=O)N[C@@H](Cc1ccccc1)C(=O)N[C@@H](CCC(N)=O)C(=O)N[C@@H](CCCNC(=N)N)C(=O)N[C@@H](C)C(=O)N[C@@H](CCCCN)C(=O)N[C@@H](CO)C(=O)O)[C@@H](C)O (H-S[1Nal]RNGVGTGMKKTSFQRAKS-OH)	232%	8.71
CSCC[C@H](NC(=O)CNC(=O)[C@@H](NC(=O)CNC(=O)[C@@H](NC(=O)CNC(=O)[C@H](CC(N)=O)NC(=O)[C@H](CCCNC(=N)N)NC(=O)C1(NC(=O)[C@@H](N)CO)Cc2ccccc2C1)C(C)C)[C@@H](C)O)C(=O)N[C@@H](CCCCN)C(=O)N[C@@H](CCCCN)C(=O)N[C@H](C(=O)N[C@@H](CO)C(=O)N[C@@H](Cc1ccccc1)C(=O)N[C@@H](CCC(N)=O)C(=O)N[C@@H](CCCNC(=N)N)C(=O)N[C@@H](C)C(=O)N[C@@H](CCCCN)C(=O)N[C@@H](CO)C(=O)O)[C@@H](C)O (H-S[Aic]RNGVGTGMKKTSFQRAKS-OH)	211%	7.47
CSCC[C@H](NC(=O)CNC(=O)[C@@H](NC(=O)CNC(=O)[C@@H](NC(=O)CNC(=O)[C@H](CC(N)=O)NC(=O)[C@H](CCCNC(=N)N)NC(=O)[C@]1(NC(=O)[C@@H](N)CO)CCc2ccccc2C1)C(C)C)[C@@H](C)O)C(=O)N[C@@H](CCCCN)C(=O)N[C@@H](CCCCN)C(=O)N[C@H](C(=O)N[C@@H](CO)C(=O)N[C@@H](Cc1ccccc1)C(=O)N[C@@H](CCC(N)=O)C(=O)N[C@@H](CCCNC(=N)N)C(=O)N[C@@H](C)C(=O)N[C@@H](CCCCN)C(=O)N[C@@H](CO)C(=O)O)[C@@H](C)O (H-S[Atc(2S)]RNGVGTGMKKTSFQRAKS-OH)	257%	7.95
CSCC[C@H](NC(=O)CNC(=O)[C@@H](NC(=O)CNC(=O)[C@@H](NC(=O)CNC(=O)[C@H](CC(N)=O)NC(=O)[C@H](CCCNC(=N)N)NC(=O)[C@H](Cc1ccc(-c2ccccc2)cc1)NC(=O)[C@@H](N)CO)C(C)C)[C@@H](C)O)C(=O)N[C@@H](CCCCN)C(=O)N[C@@H](CCCCN)C(=O)N[C@H](C(=O)N[C@@H](CO)C(=O)N[C@@H](Cc1ccccc1)C(=O)N[C@@H](CCC(N)=O)C(=O)N[C@@H](CCCNC(=N)N)C(=O)N[C@@H](C)C(=O)N[C@@H](CCCCN)C(=O)N[C@@H](CO)C(=O)O)[C@@H](C)O (H-S[Bip]RNGVGTGMKKTSFQRAKS-OH)	170%	7.70
CSCC[C@H](NC(=O)CNC(=O)[C@@H](NC(=O)CNC(=O)[C@@H](NC(=O)CNC(=O)[C@H](CC(N)=O)NC(=O)[C@H](CCCNC(=N)N)NC(=O)[C@H](CC1CCCCC1)NC(=O)[C@@H](N)CO)C(C)C)[C@@H](C)O)C(=O)N[C@@H](CCCCN)C(=O)N[C@@H](CCCCN)C(=O)N[C@H](C(=O)N[C@@H](CO)C(=O)N[C@@H](Cc1ccccc1)C(=O)N[C@@H](CCC(N)=O)C(=O)N[C@@H](CCCNC(=N)N)C(=O)N[C@@H](C)C(=O)N[C@@H](CCCCN)C(=O)N[C@@H](CO)C(=O)O)[C@@H](C)O (H-S[Cha]RNGVGTGMKKTSFQRAKS-OH)	221%	8.87
CSCC[C@H](NC(=O)CNC(=O)[C@@H](NC(=O)CNC(=O)[C@@H](NC(=O)CNC(=O)[C@H](CC(N)=O)NC(=O)[C@H](CCCNC(=N)N)NC(=O)CN(Cc1ccccc1)C(=O)[C@@H](N)CO)C(C)C)[C@@H](C)O)C(=O)N[C@@H](CCCCN)C(=O)N[C@@H](CCCCN)C(=O)N[C@H](C(=O)N[C@@H](CO)C(=O)N[C@@H](Cc1ccccc1)C(=O)N[C@@H](CCC(N)=O)C(=O)N[C@@H](CCCNC(=N)N)C(=O)N[C@@H](C)C(=O)N[C@@H](CCCCN)C(=O)N[C@@H](CO)C(=O)O)[C@@H](C)O (H-S[Nphe]RNGVGTGMKKTSFQRAKS-OH)	246%	7.81
CSCC[C@H](NC(=O)CNC(=O)[C@@H](NC(=O)CNC(=O)[C@@H](NC(=O)CNC(=O)[C@H](CC(N)=O)NC(=O)[C@H](CCCNC(=N)N)NC(=O)[C@H](Cc1ccccc1C)NC(=O)[C@@H](N)CO)C(C)C)[C@@H](C)O)C(=O)N[C@@H](CCCCN)C(=O)N[C@@H](CCCCN)C(=O)N[C@H](C(=O)N[C@@H](CO)C(=O)N[C@@H](Cc1ccccc1)C(=O)N[C@@H](CCC(N)=O)C(=O)N[C@@H](CCCNC(=N)N)C(=O)N[C@@H](C)C(=O)N[C@@H](CCCCN)C(=O)N[C@@H](CO)C(=O)O)[C@@H](C)O (H-S[Phe(2-Me)]RNGVGTGMKKTSFQRAKS-OH)	222%	8.73
CSCC[C@H](NC(=O)CNC(=O)[C@@H](NC(=O)CNC(=O)[C@@H](NC(=O)CNC(=O)[C@H](CC(N)=O)NC(=O)[C@H](CCCNC(=N)N)NC(=O)[C@H](Cc1ccc(Br)cc1)NC(=O)[C@@H](N)CO)C(C)C)[C@@H](C)O)C(=O)N[C@@H](CCCCN)C(=O)N[C@@H](CCCCN)C(=O)N[C@H](C(=O)N[C@@H](CO)C(=O)N[C@@H](Cc1ccccc1)C(=O)N[C@@H](CCC(N)=O)C(=O)N[C@@H](CCCNC(=N)N)C(=O)N[C@@H](C)C(=O)N[C@@H](CCCCN)C(=O)N[C@@H](CO)C(=O)O)[C@@H](C)O (H-S[Phe(4-Br)]RNGVGTGMKKTSFQRAKS-OH)	309%	9.19
CSCC[C@H](NC(=O)CNC(=O)[C@@H](NC(=O)CNC(=O)[C@@H](NC(=O)CNC(=O)[C@H](CC(N)=O)NC(=O)[C@H](CCCNC(=N)N)NC(=O)[C@H](Cc1ccc(C(F)(F)F)cc1)NC(=O)[C@@H](N)CO)C(C)C)[C@@H](C)O)C(=O)N[C@@H](CCCCN)C(=O)N[C@@H](CCCCN)C(=O)N[C@H](C(=O)N[C@@H](CO)C(=O)N[C@@H](Cc1ccccc1)C(=O)N[C@@H](CCC(N)=O)C(=O)N[C@@H](CCCNC(=N)N)C(=O)N[C@@H](C)C(=O)N[C@@H](CCCCN)C(=O)N[C@@H](CO)C(=O)O)[C@@H](C)O (H-S[Phe(4-CF3)]RNGVGTGMKKTSFQRAKS-OH)	286%	8.59
CSCC[C@H](NC(=O)CNC(=O)[C@@H](NC(=O)CNC(=O)[C@@H](NC(=O)CNC(=O)[C@H](CC(N)=O)NC(=O)[C@H](CCCNC(=N)N)NC(=O)[C@H](Cc1ccc(C#N)cc1)NC(=O)[C@@H](N)CO)C(C)C)[C@@H](C)O)C(=O)N[C@@H](CCCCN)C(=O)N[C@@H](CCCCN)C(=O)N[C@H](C(=O)N[C@@H](CO)C(=O)N[C@@H](Cc1ccccc1)C(=O)N[C@@H](CCC(N)=O)C(=O)N[C@@H](CCCNC(=N)N)C(=O)N[C@@H](C)C(=O)N[C@@H](CCCCN)C(=O)N[C@@H](CO)C(=O)O)[C@@H](C)O (H-S[Phe(4-CN)]RNGVGTGMKKTSFQRAKS-OH)	296%	8.48
CSCC[C@H](NC(=O)CNC(=O)[C@@H](NC(=O)CNC(=O)[C@@H](NC(=O)CNC(=O)[C@H](CC(N)=O)NC(=O)[C@H](CCCNC(=N)N)NC(=O)[C@H](Cc1ccc(Cl)cc1)NC(=O)[C@@H](N)CO)C(C)C)[C@@H](C)O)C(=O)N[C@@H](CCCCN)C(=O)N[C@@H](CCCCN)C(=O)N[C@H](C(=O)N[C@@H](CO)C(=O)N[C@@H](Cc1ccccc1)C(=O)N[C@@H](CCC(N)=O)C(=O)N[C@@H](CCCNC(=N)N)C(=O)N[C@@H](C)C(=O)N[C@@H](CCCCN)C(=O)N[C@@H](CO)C(=O)O)[C@@H](C)O (H-S[Phe(4-Cl)]RNGVGTGMKKTSFQRAKS-OH)	298%	9.15
CSCC[C@H](NC(=O)CNC(=O)[C@@H](NC(=O)CNC(=O)[C@@H](NC(=O)CNC(=O)[C@H](CC(N)=O)NC(=O)[C@H](CCCNC(=N)N)NC(=O)[C@H](Cc1ccc(F)cc1)NC(=O)[C@@H](N)CO)C(C)C)[C@@H](C)O)C(=O)N[C@@H](CCCCN)C(=O)N[C@@H](CCCCN)C(=O)N[C@H](C(=O)N[C@@H](CO)C(=O)N[C@@H](Cc1ccccc1)C(=O)N[C@@H](CCC(N)=O)C(=O)N[C@@H](CCCNC(=N)N)C(=O)N[C@@H](C)C(=O)N[C@@H](CCCCN)C(=O)N[C@@H](CO)C(=O)O)[C@@H](C)O (H-S[Phe(4-F)]RNGVGTGMKKTSFQRAKS-OH)	291%	8.96
CSCC[C@H](NC(=O)CNC(=O)[C@@H](NC(=O)CNC(=O)[C@@H](NC(=O)CNC(=O)[C@H](CC(N)=O)NC(=O)[C@H](CCCNC(=N)N)NC(=O)[C@H](Cc1ccc(I)cc1)NC(=O)[C@@H](N)CO)C(C)C)[C@@H](C)O)C(=O)N[C@@H](CCCCN)C(=O)N[C@@H](CCCCN)C(=O)N[C@H](C(=O)N[C@@H](CO)C(=O)N[C@@H](Cc1ccccc1)C(=O)N[C@@H](CCC(N)=O)C(=O)N[C@@H](CCCNC(=N)N)C(=O)N[C@@H](C)C(=O)N[C@@H](CCCCN)C(=O)N[C@@H](CO)C(=O)O)[C@@H](C)O (H-S[Phe(4-I)]RNGVGTGMKKTSFQRAKS-OH)	243%	8.75
CSCC[C@H](NC(=O)CNC(=O)[C@@H](NC(=O)CNC(=O)[C@@H](NC(=O)CNC(=O)[C@H](CC(N)=O)NC(=O)[C@H](CCCNC(=N)N)NC(=O)[C@H](Cc1ccc(C)cc1)NC(=O)[C@@H](N)CO)C(C)C)[C@@H](C)O)C(=O)N[C@@H](CCCCN)C(=O)N[C@@H](CCCCN)C(=O)N[C@H](C(=O)N[C@@H](CO)C(=O)N[C@@H](Cc1ccccc1)C(=O)N[C@@H](CCC(N)=O)C(=O)N[C@@H](CCCNC(=N)N)C(=O)N[C@@H](C)C(=O)N[C@@H](CCCCN)C(=O)N[C@@H](CO)C(=O)O)[C@@H](C)O (H-S[Phe(4-Me)]RNGVGTGMKKTSFQRAKS-OH)	317%	9.17
